# From ChEMBL document CHEMBL3297668, “Synthesis of truncated analogues of preptin-(1–16), and investigation of their ability to stimulate osteoblast proliferation” (Bioorg Med Chem, 2014)
# Active and inactive are the calls of the source. No cut-off for these calls is given here. Where a SMILES comes first, the peptide text is derived from it.
# Tested on: Osteoblast
# Experiment: Stimulation of differentiation of rat osteoblasts assessed as increase in mineralized bone nodules at 10 '-10 to 10 '-9 M after 3 weeks using Von Kossa staining by bone nodule formation assay relative to control
# Type: functional, cell-based
# Procedure, shortened: (§1)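 Primary osteoblasts from 20-day fetal rat calvariae (sequential collagenase digests 3 and 4) plated at 5 × 10⁴ cells/well in αMEM/10% FBS plus ascorbate-2-phosphate. At confluence (~3 days), medium switched to MEM/15% FBS with 50 µg/mL L-ascorbic acid-2-phosphate and 10 mM β-glycerophosphate, plus peptide; medium and peptide renewed twice weekly. Dexamethasone positive control. At 21 days, fixed in 10% neutral buffered formalin, Von Kossa stained, mineralized area quantified by image analysis.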
row,Compound,Activity
1,CC(=O)N[C@@H](Cc1ccccc1)C(=O)N1CCC[C@H]1C(=O)N[C@@H](CCCNC(=N)N)C(=O)N[C@@H](Cc1ccc(O)cc1)C(N)=O (Ac-FPRY-NH2),inactive

# Tested on: Osteoblast
# Experiment: Stimulation of differentiation of rat osteoblasts assessed as increase in mineralized bone nodules at 10 '-9 M after 3 weeks using Von Kossa staining by bone nodule formation assay relative to control
# Type: functional, cell-based
# Procedure, shortened: as §1
row,Compound,Activity
1,H-DVSTSQAV-OH,Active

# Tested on: Osteoblast
# Experiment: Stimulation of proliferation of foetal rat osteoblasts at 10 '-10 to 10 '-8 M after 18 to 24 hrs by [3H]-thymidine incorporation assay relative to control
# Type: functional, cell-based
# Procedure, shortened: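 Osteoblasts from 20-day fetal rat calvariae (collagenase digests 3 and 4) were expanded in FBS medium with ascorbate-2-phosphate, seeded at 2.5 × 10⁴ cells/well in 5% FBS/MEM for 24 h, then growth-arrested 24 h in 0.1% BSA/5 µg/mL ascorbate-2-phosphate. Peptide treatment 24 h, with [³H]-thymidine pulse over the final 6 h. Result expressed as treatment/vehicle ratio. 6 wells/group, 3–4 experiments, ANOVA with Dunnett's test.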
row,Compound,Activity
1,H-SQAVLPDDFPRY-NH2,inactive
2,H-DVSTSQAV-OH,Active
3,N=C(N)NCCC[C@H](NC(=O)[C@@H]1CCCN1C(=O)[C@@H](N)Cc1ccccc1)C(=O)N[C@@H](Cc1ccc(O)cc1)C(=O)O (H-FPRY-OH),inactive
4,Ac-SQAVLPDDFPRY-NH2,inactive
5,Ac-DVSTSQAV-NH2,inactive
6,Ac-LPDDFPRY-OH,inactive
7,Ac-LPDDFPRY-NH2,inactive
8,N=C(N)NCCC[C@H](NC(=O)[C@@H]1CCCN1C(=O)[C@@H](N)Cc1ccccc1)C(=O)N[C@@H](Cc1ccc(O)cc1)C(N)=O (H-FPRY-NH2),inactive
9,Ac-DVSTSQAVLPDDFPRY-OH,inactive
10,Ac-DVSTSQAVLPDD-OH,inactive
11,H-DVSTSQAVLPDDFPRY-NH2,inactive
12,Ac-DVSTSQAV-OH,inactive
13,H-LPDDFPRY-OH,inactive
14,H-DVSTSQAVLPDD-OH,inactive
15,CC(=O)N[C@@H](Cc1ccccc1)C(=O)N1CCC[C@H]1C(=O)N[C@@H](CCCNC(=N)N)C(=O)N[C@@H](Cc1ccc(O)cc1)C(N)=O (Ac-FPRY-NH2),Active
16,CC(C)[C@H](NC(=O)[C@@H](N)CC(=O)O)C(=O)N[C@@H](CO)C(=O)N[C@H](C(N)=O)[C@@H](C)O (H-DVST-NH2),inactive
17,Ac-DVSTSQAVLPDD-NH2,inactive
18,H-SQAVLPDDFPRY-OH,inactive
19,CC(=O)N[C@@H](CC(=O)O)C(=O)N[C@H](C(=O)N[C@@H](CO)C(=O)N[C@H](C(N)=O)[C@@H](C)O)C(C)C (Ac-DVST-NH2),inactive
20,CC(=O)N[C@@H](CC(=O)O)C(=O)N[C@H](C(=O)N[C@@H](CO)C(=O)N[C@H](C(=O)O)[C@@H](C)O)C(C)C (Ac-DVST-OH),inactive
21,H-DVSTSQAVLPDDFPRY-OH,Active
22,Ac-DVSTSQAVLPDDFPRY-NH2,Active
23,Ac-SQAVLPDDFPRY-OH,inactive
24,H-LPDDFPRY-NH2,inactive
25,CC(C)[C@H](NC(=O)[C@@H](N)CC(=O)O)C(=O)N[C@@H](CO)C(=O)N[C@H](C(=O)O)[C@@H](C)O (H-DVST-OH),inactive
26,CC(=O)N[C@@H](Cc1ccccc1)C(=O)N1CCC[C@H]1C(=O)N[C@@H](CCCNC(=N)N)C(=O)N[C@@H](Cc1ccc(O)cc1)C(=O)O (Ac-FPRY-OH),inactive
27,H-DVSTSQAVLPDD-NH2,inactive
